# Counter-ions that a name gives are not always drawn.
# Columns and labels:
# [1] = tested on: εA-containing oligonucleotide; test: SPR binding of compounds to immobilized εA-containing oligonucleotide; conditions: 15 µM compound
# In short: (§1)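 Biacore T100 SPR. Biotinylated 50-mer oligonucleotide, undamaged or εA-containing, immobilised on a streptavidin-coated C1 chip. Test compound injected at 15 µM in 10 mM HEPES-KOH pH 7.6, 90 mM KCl, 0.05% surfactant P20, at 7°C. Binding read as background-subtracted RU over 60 s injections.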
# [2] = tested on: undamaged (control) oligonucleotide; test: SPR binding of compounds to immobilized undamaged; conditions: 15 µM compound
# In short: as §1
# MPG [3] = molecular target: T1, MPG (Homo sapiens, UniProt P29372); test: Gel-based MPG activity assay in whole cell extracts; format: biochemical; conditions: 0–300 µM compound
# T1 sequence (P29372 18-298): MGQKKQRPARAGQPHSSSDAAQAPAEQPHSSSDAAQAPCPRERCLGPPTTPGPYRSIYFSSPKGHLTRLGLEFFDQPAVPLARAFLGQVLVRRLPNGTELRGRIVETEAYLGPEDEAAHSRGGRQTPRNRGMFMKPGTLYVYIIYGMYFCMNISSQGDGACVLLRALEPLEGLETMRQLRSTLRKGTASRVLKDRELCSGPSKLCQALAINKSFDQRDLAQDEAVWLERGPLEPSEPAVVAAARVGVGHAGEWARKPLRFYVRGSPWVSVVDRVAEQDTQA
# repair of εA = test: Plasmid-based in-cell repair assay, εA-containing M13mp18 plasmid; parameters: species or system human
# In short: (§2)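 Lesion (εA or 8-oxo-dG) was placed at the EcoRI site of M13mp18. A phosphorylated lesion primer was annealed to ssDNA, extended with T7 polymerase, ligated with T4 ligase, supercoiled and purified. A549 and HeLa cells (DMEM, 10% FBS, 1% antibiotic) were transfected with 0, 200 or 300 µM test compound. Recovered plasmids were cut with EcoRI (lesion site) and SacI (internal control), and repair was scored by plaque formation.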
# HeLa cells = test: MTT assay; format: cell-based, human; conditions: concentrations used in the repair assay, 72 h
# A549 cells = test: MTT assay; format: cell-based, human; conditions: A549, concentrations used in the repair assay, 72 h
# [4] = tested on: apurinic/apyrimidinic endonuclease 1 (APE1); test: Gel-based APE1 activity assay; format: biochemical; conditions: 0, 20 and 40 µM
# In short: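 Purified recombinant APE1 pre-incubated with test compound for 10 min at room temperature. Then reacted with a ³²P-labelled duplex oligonucleotide carrying a THF abasic-site analogue for 10 min at 37°C. Products resolved on denaturing 20% polyacrylamide/7 M urea gels at 60°C; band intensities quantified from X-ray film.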
# [5] = tested on: 8-oxoguanine DNA glycosylase (OGG1); test: Gel-based OGG1 activity assay; format: biochemical; conditions: 0, 20 and 40 µM; not dose-dependent
# In short: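 Purified recombinant OGG1 pre-incubated with test compound for 10 min at room temperature. Then reacted with a ³²P-labelled 8-oxo-dG-containing duplex oligonucleotide for 10 min at 37°C. Products resolved on denaturing 20% polyacrylamide/7 M urea gels at 60°C; band intensities quantified from X-ray film.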
# DNA polymerase β = conditions: high throughput screening; ref Pubchem Bioassay AID 485314 and 2517; cited from earlier work
# MPG [6] = molecular target: T1, MPG; test: SPR inhibition of hMPG binding to εA-containing substrate DNA; conditions: 40 µM morin hydrate
# In short: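 SPR with biotinylated εA-containing 50-mer oligonucleotide immobilised on a streptavidin C1 chip. Injections of 30 nM purified human MPG pre-mixed with test compound (0, 5, 10, 20, 40 µM), 60 s each. Binding taken as background-subtracted RU. Percent inhibition calculated as the decrease in RU versus DMSO.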
# repair of 8-oxo-dG = test: Plasmid-based in-cell repair assay, 8-oxo-dG-containing M13mp18 plasmid; parameters: species or system human
# In short: as §2
# APE1 = conditions: high throughput screening; ref Pubchem Bioassay AID 485314 and 2517; cited from earlier work
structure (smiles),measurement,setting,value
O=C1c2c(O)ccc(O)c2C(=O)c2c(NCCNCCO)ccc(NCCNCCO)c21 [mitoxantrone dihydrochloride],affinity for εA-containing DNA,[1],demonstrated affinity for DNA
same,affinity for unmodified (control) DNA,[2],demonstrated affinity for DNA
Cc1cc2c(C(C)C)c(O)c(O)c(C=O)c2c(O)c1-c1c(C)cc2c(C(C)C)c(O)c(O)c(C=O)c2c1O [gossypol],affinity for εA-containing DNA,[1],demonstrated affinity for DNA
same,affinity for unmodified (control) DNA,[2],demonstrated affinity for DNA
O=c1c(O)c(-c2ccc(O)c(O)c2)oc2cc(O)cc(O)c12 [Quercetin],MPG activity in whole cell extract,MPG [3]; HeLa extract,did not have an effect
O.O=c1c(O)c(-c2ccc(O)cc2O)oc2cc(O)cc(O)c12 [morin hydrate],reduction in repair,"repair of εA; 300 µM morin hydrate, A549 and HeLa cells",50–60%
same,repair of εA in live cells,"repair of εA; A549 cells, 0, 200, 300 µM",inhibited
same,repair of εA in live cells,"repair of εA; HeLa cells, 0, 200, 300 µM",inhibited
same,IC50,"repair of εA; Homo sapiens, read-out: IC50 of MPG inhibition in live cells and in extracts",100 to 300 µM
same,toxicity (cell survival),HeLa cells,not toxic
same,toxicity (cell survival),A549 cells,not toxic
same,affinity for εA-containing DNA,[1],no detectable affinity
same,effect on the activity of APE1,[4],no effect
same,MPG activity in whole cell extract,MPG [3]; A549 extract,inhibited
same,MPG activity in whole cell extract,MPG [3]; HeLa extract,inhibited
same,effect on OGG1 activity,[5],some promiscuous inhibition
same,inhibition of DNA polymerase β,DNA polymerase β,inhibit
same,inhibition of MPG DNA binding,MPG [6],Complete inhibition
same,affinity for unmodified (control) DNA,[2],no detectable affinity
same,repair of 8-oxo-dG in live cells,"repair of 8-oxo-dG; A549 cells, 0, 200, 300 µM",unaffected
same,repair of 8-oxo-dG in live cells,"repair of 8-oxo-dG; HeLa cells, 0, 200, 300 µM",unaffected
same,inhibition of APE1,APE1,inhibit

# Source: PMC4339462 (Bioorganic & medicinal chemistry, 2015)
